Reference: ChEMBL document CHEMBL1157842, “Novel derivatives of 1,3,4-oxadiazoles are potent mitostatic agents featuring strong microtubule depolymerizing activity in the sea urchin embryo and cell culture assays” (Eur J Med Chem, 2010)
Active and inactive are the calls of the source.

Experiments:
[1] = tested on: Paracentrotus lividus; experiment: Antiproliferative activity against Paracentrotus lividus embryo assessed as cleavage alteration after 10 to 15 mins fertilization 45 to 60 mins before first mitotic cycle completeion; assay type: functional, organism-based
Procedure, shortened: (§1)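 Paracentrotus lividus embryos, gametes obtained by intracoelomic 0.5 M KCl injection. Fertilized eggs ([…] post-fertilization, 45–60 min before first mitosis) were exposed to 2-fold decreasing concentrations, at up to 3000 embryos/mL in filtered sea water at room temperature. Stocks were 5 mM in 95% EtOH or 5–10 mM in DMSO, diluted 10-fold with 95% EtOH. Read-out was scored at 2.5–6 h: threshold concentration for cleavage alteration or full mitotic arrest. Duplicate measurements.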

[2] = tested on: Paracentrotus lividus; experiment: Antimitotic activity against Paracentrotus lividus embryo assessed as cleavage arrest after 10 to 15 mins fertilization 45 to 60 mins before first mitotic cycle completeion; assay type: functional, organism-based; procedure, shortened: as §1
[3] = tested on: Paracentrotus lividus; experiment: Cytotoxicity against Paracentrotus lividus embryo assessed as embryo spinning after 9 to 12 hrs fertilization and 0.5 to 20 hrs treatment; assay type: functional, organism-based
Procedure, shortened: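 Paracentrotus lividus free-swimming blastulae treated just after hatching (9–12 h post-fertilization). Behavior was monitored by light microscopy and embryo spinning scored as threshold concentration. Embryos were held in filtered sea water at room temperature with paddle agitation. Compound stocks were in 95% EtOH or DMSO diluted in EtOH; maximal tolerated final DMSO 0.05%, EtOH 1%.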

[4] = tested on: A549; experiment: Cytotoxicity against human A549 cells after 24 hrs by MTT assay; assay type: functional, cell-based; settings: A549, 24 h
Procedure, shortened: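 A549 cells in DMEM/10% FBS at 3 × 10³ cells/well, treated 24 h (8 wells per concentration), with 0.4% DMSO as control. MTT (final 0.5 mg/mL) was added for the last 2 h and formazan dissolved in DMSO containing 10% SDS/0.6% acetic acid. OD read at 590 nm (690 nm reference). Three repeats; IC50 from sigmoidal fit.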

[5] = tested on: A549; experiment: Cell cycle arrest in human A549 cells assessed as accumulation at G2/M phase after 24 hrs using propidium iodide staining by flow cytometry; assay type: functional, cell-based
Procedure, shortened: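 A549 cells seeded at 5 × 10⁵ per 50 mm dish and treated 24 h, with 0.4% DMSO as negative control. Cells were trypsinized, fixed in 70% ethanol at −20 °C, then treated with RNase 1 mg/mL for 30 min at 37 °C and propidium iodide for 30 min at 37 °C. DNA content of 10000 cells measured by flow cytometry; EC50 for G2/M accumulation.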

[6] = tested on: A549; experiment: Induction of microtubule disruption in human A549 cells at 5 uM after 8 hrs by indirect immunofluorescence microscopic analysis; assay type: functional, cell-based
Procedure, shortened: (§2)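 A549 cells on glass coverslips (2 × 10⁴ per coverslip) exposed 8 h at 37 °C, 5% CO₂, with 0.6% DMSO as negative control. Fixed cells were stained with mouse anti-α-tubulin (1:400) and Alexa Fluor 488 goat anti-mouse IgG (1:200). Microtubule network examined by fluorescence microscopy.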

[7] = organism: Bos taurus; experiment: Inhibition of purified bovine brain tubulin polymerization at 10 uM after 1 hr by VEC-DIC microscopic analysis
Procedure, shortened: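 Bovine brain tubulin (1.2 mg/mL) in BRB80 (80 mM PIPES pH 6.8, 1 mM MgCl₂, 1 mM EGTA) was polymerized with 10% DMSO and 0.5 mM GTP. It was then incubated 1 h at 37 °C with compound, using 0.6% DMSO as negative control. Microtubule assembly was scored by VEC-DIC video microscopy.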

[8] = Inhibition of tubulin polymerization at 10 uM
[9] = tested on: A549; experiment: Induction of microtubule disruption in human A549 cells at 25 uM after 8 hrs by indirect immunofluorescence microscopic analysis; assay type: functional, cell-based; procedure, shortened: as §2
[10] = tested on: A549; experiment: Induction of microtubule disruption in human A549 cells at 20 uM after 8 hrs by indirect immunofluorescence microscopic analysis; assay type: functional, cell-based
[11] = tested on: Paracentrotus lividus; experiment: Toxicity in Paracentrotus lividus embryo assessed as mortality at => 1 uM after 9 to 12 hrs fertilization; assay type: organism-based; settings: in vivo
[12] = Homo sapiens, A549, 24 h, read-out: EC50

In the case of `CS(=O)(=O)c1ccc(Nc2nnc(-c3ccccc3N)o2)cc1`, the EC50 [1] is reported as 4000 nM, the EC50 [2] is reported as > 4000 nM and the EC50 [3] is reported as > 5000 nM.

In the case of `c1ccc(-c2nnc(Nc3ccc4c(c3)OCCO4)o2)c(NCc2ccncc2)c1`, the EC50 [1] is reported as 0.5 nM, the EC50 [2] is reported as 2 nM and the EC50 [3] is reported as 5 nM. The IC50 [4] was 15 nM, the EC50 [5, 12] was 44.5 nM and the EC50 ([5]; a549) was “Dose-dependent effect”. For the same compound, the Activity [6] was “Active”, the Activity [7] was “Active” and the Activity [8] was “Active”.

With `Nc1nc2ccccc2cc1-c1nnc(Nc2ccc3c(c2)OCO3)o1` the EC50 [1] was 50 nM, the EC50 [2] was 2000 nM and the EC50 [3] was > 2000 nM.

In the case of `c1ccc(-c2nnc(Nc3ccc4c(c3)OCCO4)o2)c(NCc2ccns2)c1`, the EC50 [1] is reported as 2000 nM, the EC50 [2] is reported as 5000 nM and the EC50 [3] is reported as 5000 nM.

`COC(=O)Nc1nc2cc(C(=O)c3cccs3)ccc2[nH]1` [NOCODAZOLE] gave an EC50 [1] of 5 nM, an EC50 [2] of 10 nM and an EC50 [3] of 100 nM. The IC50 [4] was 36.6 nM and the EC50 [5, 12] was 106 nM.

In the case of `c1cncc(CNc2cn[nH]c2-c2nnc(Nc3ccc4c(c3)OCO4)o2)c1`, the EC50 [1] is reported as 1000 nM, the EC50 [2] is reported as > 10000 nM and the EC50 [3] is reported as > 10000 nM.

For `c1ccc(-c2nnc(Nc3ccc4c(c3)OCO4)o2)c(NCc2ccncc2)c1`, the EC50 [1] was 0.5 nM, the EC50 [2] was 2 nM and the EC50 [3] was 5 nM.

Work on `COc1ccc(/C=C\c2cc(OC)c(OC)c(OC)c2)cc1OP(=O)(O)O` [FOSBRETABULIN DISODIUM] yielded an EC50 [1] of 5 nM, an EC50 [2] of 10 nM and an EC50 [3] of 1000 nM.

For `Cn1ncc(NCc2cccnc2)c1-c1nnc(Nc2ccc3c(c2)OCCO3)o1`, the EC50 [1] was 200 nM, the EC50 [2] was 1000 nM and the EC50 [3] was > 2500 nM.

`c1cncc(CNc2ccccc2-c2nnc(Nc3ccc4c(c3)OCO4)o2)c1` gave an EC50 [1] of 1 nM, an EC50 [2] of 5 nM and an EC50 [3] of 5 nM.

`c1cncc(CNc2csnc2-c2nnc(Nc3ccc4c(c3)OCO4)o2)c1` showed an EC50 [1] of 5 nM, an EC50 [2] of 50 nM and an EC50 [3] of 50 nM.

`c1cncc(CNc2ccccc2-c2nnc(Nc3ccc4c(c3)OCCO4)o2)c1` showed an EC50 [1] of 1 nM, an EC50 [2] of 5 nM and an EC50 [3] of 5 nM.

With `Nc1[nH]ncc1-c1nnc(Nc2ccc3c(c2)OCO3)o1` the EC50 [1] was > 20000 nM, the EC50 [2] was > 20000 nM and the EC50 [3] was > 20000 nM.

`c1cc(CNc2csnc2-c2nnc(Nc3ccc4c(c3)OCCO4)o2)ccn1` showed an EC50 [1] of 2 nM, an EC50 [2] of 5 nM and an EC50 [3] of 100 nM. The IC50 [4] was 53.5 nM, the EC50 [5, 12] was 63 nM and the EC50 ([5]; a549) was “Dose-dependent effect”. For the same compound, the Activity [6] was “Active”, the Activity [7] was “Active” and the Activity [8] was “Active”.

In the case of `COc1ccc(-c2nnc(Nc3ccc4c(c3)OCCO4)o2)c(N)c1`, the EC50 [1] is reported as 25 nM, the EC50 [2] is reported as 100 nM and the EC50 [3] is reported as 200 nM.

For `Clc1ccc(Nc2nnc(-c3nscc3NCc3cccnc3)o2)cc1`, the EC50 [1] was 500 nM, the EC50 [2] was 2000 nM and the EC50 [3] was > 2500 nM.

With `Nc1csnc1-c1nnc(Nc2ccc(Cl)cc2)o1` the EC50 [1] was 200 nM, the EC50 [2] was 500 nM and the EC50 [3] was 500 nM.

In the case of `c1cncc(CNc2cn[nH]c2-c2nnc(Nc3ccc4c(c3)OCCO4)o2)c1`, the EC50 [1] is reported as 1000 nM, the EC50 [2] is reported as > 10000 nM and the EC50 [3] is reported as > 10000 nM.

For `Nc1ccccc1-c1nnc(Nc2ccc3c(c2)OCCO3)o1`, the EC50 [1] was 1 nM, the EC50 [2] was 20 nM and the EC50 [3] was 100 nM. The IC50 [4] was 1570 nM, the EC50 [5, 12] was 2820 nM and the Activity [6] was “inactive”. For the same compound, the Activity [9] was “Active”, the Activity [7] was “Active” and the Activity [8] was “Active”.

In the case of `COc1ccc(/C=C\c2cc(OC)c3c(c2)OCO3)cc1O` [Combretastatin A-2], the EC50 [1] is reported as 2 nM, the EC50 [2] is reported as 10 nM and the EC50 [3] is reported as 50 nM.

`c1cc(CNc2csnc2-c2nnc(Nc3ccc4c(c3)OCO4)o2)ccn1` gave an EC50 [1] of 2 nM, an EC50 [2] of 5 nM and an EC50 [3] of 20 nM.

In the case of `Nc1cc2c(cc1-c1nnc(Nc3ccc4c(c3)OCO4)o1)OCO2`, the EC50 [1] is reported as 50 nM, the EC50 [2] is reported as 500 nM and the EC50 [3] is reported as 200 nM.

With `COc1cc(N)c(-c2nnc(Nc3ccc4c(c3)OCO4)o2)c(OC)c1` the EC50 [1] was 50 nM, the EC50 [2] was 200 nM and the EC50 [3] was 1000 nM.

In the case of `Nc1ccccc1-c1nnc(Nc2ccc3c(c2)OCO3)o1`, the EC50 [1] is reported as 1 nM, the EC50 [2] is reported as 10 nM and the EC50 [3] is reported as 1000 nM. The IC50 [4] was 3000 nM, the EC50 [5, 12] was 8550 nM and the Activity [6] was “inactive”. The Activity [9] was “Active”, the Activity [7] was “Active” and the Activity [8] was “Active”.

In the case of `Nc1csnc1-c1nnc(Nc2ccc3c(c2)OCO3)o1`, the EC50 [1] is reported as 500 nM, the EC50 [2] is reported as 4000 nM and the EC50 [3] is reported as > 5000 nM. For the same compound, the IC50 [4] was > 20000 nM, the EC50 [5, 12] was > 20000 nM and the Activity [10] was “inactive”.

In the case of `COc1cc(-c2nnc(Nc3ccc4c(c3)OCO4)o2)cc(OC)c1OC`, the EC50 [1] is reported as 400 nM, the EC50 [2] is reported as 1000 nM and the EC50 [3] is reported as > 5000 nM. For the same compound, the Activity [11] was “Toxic”.

In the case of `COc1cc([C@@H]2c3cc4c(cc3[C@H](O)[C@H]3COC(=O)[C@H]23)OCO4)cc(OC)c1OC` [PODOFILOX], the EC50 [1] is reported as 20 nM, the EC50 [2] is reported as 50 nM and the EC50 [3] is reported as 500 nM.

`c1cncc(CNc2csnc2-c2nnc(Nc3ccc4c(c3)OCCO4)o2)c1` showed an EC50 [1] of 5 nM, an EC50 [2] of 10 nM and an EC50 [3] of 100 nM.
